Laboratory results reported in ChEMBL document CHEMBL1138921, “Discovery of 3,5-bis(trifluoromethyl)benzyl L-arylglycinamide based potent CCR2 antagonists” (Bioorg Med Chem Lett, 2006).

What was measured:
[1] = biological target: T1, C-C chemokine receptor type 2 (Homo sapiens, UniProt P41597); assay: Displacement of [125I]MCP1 from human CCR2 expressed in CHO cells at 1 uM; assay type: cell-based
Procedure, shortened: (§1)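 Competition binding: CHO cells stably expressing human CCR2b (5 × 10⁴) incubated with ¹²⁵I-hMCP-1 (20–50 pM) plus varied unlabeled competitor, 60 min, room temperature, in 50 mM HEPES, 5 mM MgCl₂, 1 mM CaCl₂, pH 7.4. Ended by filtration through polyethyleneimine-soaked GF/B filters, washed with 25 mM HEPES pH 7.5/500 mM NaCl. Values given as IC₅₀ or % inhibition at 1 µM.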
Target sequence in this assay (P41597 whole entry, looked up): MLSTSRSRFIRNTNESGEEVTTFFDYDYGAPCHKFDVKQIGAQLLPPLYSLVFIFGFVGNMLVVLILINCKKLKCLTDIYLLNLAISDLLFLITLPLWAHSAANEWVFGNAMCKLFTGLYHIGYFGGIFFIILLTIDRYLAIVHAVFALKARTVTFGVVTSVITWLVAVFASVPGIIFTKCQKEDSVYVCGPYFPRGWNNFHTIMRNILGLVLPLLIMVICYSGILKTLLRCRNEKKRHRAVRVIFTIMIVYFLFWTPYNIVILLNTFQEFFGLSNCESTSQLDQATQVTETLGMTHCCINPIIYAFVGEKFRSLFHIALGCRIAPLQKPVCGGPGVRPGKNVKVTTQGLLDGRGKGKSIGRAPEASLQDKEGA

[2] = biological target: T1, C-C chemokine receptor type 2; assay: Displacement of [125I]MCP1 from human CCR2 expressed in CHO cells; assay type: cell-based; procedure, shortened: as §1
Monocyte = assay: Inhibition of MCP1-induced chemotaxis of human monocytes; assay type: functional, cell-based
Procedure, shortened: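 Human monocytes loaded with Calcein-AM in Hanks' buffer with 0.01% BSA, 37 °C, 30 min, then washed and resuspended in phenol red-free RPMI 1640 with 0.01% BSA. Migration toward MCP-1 measured in disposable 96-well chemotaxis plates (5.7 mm diameter wells), 1.5 × 10⁵ cells/well.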

Substance-P receptor = Substance-P receptor (Homo sapiens, UniProt P25103); assay: Binding affinity to human NK1 receptor
Sequence of Substance-P receptor (P25103 whole entry): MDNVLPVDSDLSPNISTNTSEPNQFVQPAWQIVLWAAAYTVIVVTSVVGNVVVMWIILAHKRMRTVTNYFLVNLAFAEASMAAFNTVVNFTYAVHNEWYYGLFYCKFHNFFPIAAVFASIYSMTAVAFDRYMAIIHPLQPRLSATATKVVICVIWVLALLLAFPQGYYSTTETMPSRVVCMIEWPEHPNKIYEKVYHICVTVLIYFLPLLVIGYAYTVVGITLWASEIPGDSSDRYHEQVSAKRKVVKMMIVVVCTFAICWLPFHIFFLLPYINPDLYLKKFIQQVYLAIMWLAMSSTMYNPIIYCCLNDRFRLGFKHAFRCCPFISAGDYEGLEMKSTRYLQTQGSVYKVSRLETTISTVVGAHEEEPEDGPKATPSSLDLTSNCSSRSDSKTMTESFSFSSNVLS

Structure (SMILES)	inhibition [1] [%]	IC50 [2] [nM]	also measured
CC(NC(=O)[C@@H](NCCN(C)C)c1ccccc1)c1cc(C(F)(F)F)cc(C(F)(F)F)c1 (some centres undefined)	28	–	–
CN(C)CCN[C@@H](C(=O)NCc1cc(C(F)(F)F)cc(C(F)(F)F)c1)c1cccs1	–	865	–
COCCNC(C(=O)NCc1cc(C(F)(F)F)cc(C(F)(F)F)c1)c1ccccc1 (centres undefined)	0	–	–
CN(C)CCNC(C(=O)NCc1cc(C(F)(F)F)cc(C(F)(F)F)c1)c1ccccc1 (centres undefined)	–	1480	–
CN(C)CCNC(C(=O)NCc1cc(C(F)(F)F)cc(C(F)(F)F)c1)c1ccc(F)c(F)c1 (centres undefined)	33	–	–
CN(C)CCN[C@H](CNC(=O)c1cc(C(F)(F)F)cc(C(F)(F)F)c1)c1ccccc1	0	–	–
CN(C)CCN[C@@H](C(=O)NCc1cc(C(F)(F)F)cc(C(F)(F)F)c1)c1ccc(F)cc1	8	–	–
CC(C)CCNC(C(=O)NCc1cc(C(F)(F)F)cc(C(F)(F)F)c1)c1ccccc1 (centres undefined)	0	–	–
O=C(NCc1cc(C(F)(F)F)cc(C(F)(F)F)c1)[C@@H](NCCN1CCCCCC1)c1ccccc1	–	400	–
O=C(NCc1cc(C(F)(F)F)cc(C(F)(F)F)c1)[C@@H](NCCN1CCCCC1)c1ccc(F)cc1	–	175	–
CN(C)CCN[C@H](C(=O)NCc1cccc(C(F)(F)F)c1)c1ccccc1	5	–	–
CN(C)CCNC(C(=O)NCc1cc(C(F)(F)F)cc(C(F)(F)F)c1)c1ccc(Cl)cc1 (centres undefined)	–	1100	–
CN(C)CCNC(C(=O)NCc1cc(C(F)(F)F)cc(C(F)(F)F)c1)c1ccc(Br)cc1 (centres undefined)	25	–	–
O=C(NCc1cc(C(F)(F)F)cc(C(F)(F)F)c1)[C@@H](NCCN1CCC(c2ccccc2)CC1)c1ccccc1	–	822	–
O=C(/C=C/c1ccc(Cl)c(Cl)c1)NCCCCCN1CCC(c2c[nH]c3ccc(O)cc23)CC1	–	–	Kb (Monocyte): 25 nM
CC1CCCCN1CCN[C@H](C(=O)NCc1cc(C(F)(F)F)cc(C(F)(F)F)c1)c1ccccc1 (some centres undefined)	–	838	–
Nc1ccc(C(F)(F)F)cc1C(=O)NCC(=O)NCC1CCN(Cc2ccc(Cl)cc2)CC1	–	200	–
CC(=O)N(Cc1cc(C(F)(F)F)cc(C(F)(F)F)c1)C[C@@H](NCCN(C)C)c1ccccc1	4	–	–
CN(C)CCNC(C(=O)NCc1cc(C(F)(F)F)cc(C(F)(F)F)c1)c1ccco1 (centres undefined)	–	592	–
CN(C)CCN[C@H](CNS(=O)(=O)c1cc(C(F)(F)F)cc(C(F)(F)F)c1)c1ccccc1	0	–	–
CN(C)CCN[C@H](CN(Cc1cc(C(F)(F)F)cc(C(F)(F)F)c1)S(C)(=O)=O)c1ccccc1	0	–	–
CN(C)CCN[C@H](C(=O)NCc1ccc(C(F)(F)F)cc1)c1ccccc1	7	–	–
Cc1cc(C)cc(CNC(=O)[C@@H](NCCN(C)C)c2ccccc2)c1	0	–	–

Structure (SMILES)	inhibition [1] [%]	IC50 [2] [nM]	also measured
O=C(NCc1cc(C(F)(F)F)cc(C(F)(F)F)c1)C(NCCN1CCCC1)c1ccccc1 (centres undefined)	–	521	–
O=C(NCc1cc(C(F)(F)F)cc(C(F)(F)F)c1)[C@@H](NCCN1CCCCC1)c1ccccc1	–	219	–
O=C(NCc1cc(C(F)(F)F)cc(C(F)(F)F)c1)C(NCCN1CCCCC1)c1ccccc1 (centres undefined)	–	342	–
CN(C)CCN[C@H](C(=O)NCc1cc(C(F)(F)F)cc(C(F)(F)F)c1)c1ccccc1	–	1000	–
O=C(NCc1cc(C(F)(F)F)cc(C(F)(F)F)c1)C(NCCN1CCOCC1)c1ccccc1 (centres undefined)	–	575	–
CN(C)CCNCC(=O)NCc1cc(C(F)(F)F)cc(C(F)(F)F)c1	0	–	–
CCN(CC)CCNC(C(=O)NCc1cc(C(F)(F)F)cc(C(F)(F)F)c1)c1ccccc1 (centres undefined)	–	678	–
NCCNC(C(=O)NCc1cc(C(F)(F)F)cc(C(F)(F)F)c1)c1ccccc1 (centres undefined)	14	–	–
CN(C)CCN[C@H](COCc1cc(C(F)(F)F)cc(C(F)(F)F)c1)c1ccccc1	6	–	–
CN(C)CCN[C@H](C(=O)NCc1ccccc1C(F)(F)F)c1ccccc1	1	–	–
O=C(NC(=O)c1ccc2nccnc2c1)Nc1cccc(-c2ccccc2)c1	–	–	IC50 (Monocyte): 60 nM
CC1CCN(CCN[C@H](C(=O)NCc2cc(C(F)(F)F)cc(C(F)(F)F)c2)c2ccccc2)CC1	–	756	–
CN(C)CCN[C@@H](Cc1ccc(F)cc1)C(=O)NCc1cc(C(F)(F)F)cc(C(F)(F)F)c1	1	–	–
CN(C)CCN[C@H](C(=O)N(C)Cc1cc(C(F)(F)F)cc(C(F)(F)F)c1)c1ccccc1	20	–	–
CN(C)CCN[C@H](C(=O)NCc1cc(C(F)(F)F)cc(C(F)(F)F)c1)c1ccsc1	–	424	–
COc1ccc([C@H](NCCN(C)C)C(=O)NCc2cc(C(F)(F)F)cc(C(F)(F)F)c2)cc1	47	–	–
CN(C)CCNC(C(=O)NCc1cc(C(F)(F)F)cc(C(F)(F)F)c1)c1cccc(Br)c1 (centres undefined)	17	–	–
Cc1ccc2c(c1)C1(CCN(CCc3coc(-c4ccc(F)cc4)n3)CC1)OC(=O)N2	–	32	IC50 (Monocyte): 1000 nM
O=C(NCc1cc(C(F)(F)F)cc(C(F)(F)F)c1)[C@@H](NCCCN1CCCCC1)c1ccccc1	26	–	–
CN(C)CCN[C@H](C(=O)NCc1cc(C(F)(F)F)cc(C(F)(F)F)c1)C1CCCCC1	9	–	–
CN(C)CCN[C@H](C(=O)NCc1cc(C(F)(F)F)cc(C(F)(F)F)c1)c1ccc(F)cc1	–	770	IC50 (Substance-P receptor): 650 nM
CN(C)CCN[C@H](CN(C)S(=O)(=O)c1cc(C(F)(F)F)cc(C(F)(F)F)c1)c1ccccc1	0	–	–
O=C(O)c1cc2cc(O)ccc2n1Cc1ccc(Cl)c(Cl)c1	–	–	Ki [2]: 29 nM; IC50 (Monocyte): 60 nM
